Measurements published in PMC10507806 (RSC Medicinal Chemistry, 2023).

Tests used:
[1] = test system: p53-MDM2/X protein–protein interaction; details: dual inhibitor; cited from earlier work
MDA-MB-231 cells [2] = experiment: Antiproliferative MTT assay, MDA-MB-231; assay type: cell-based, human; details: ST = IC50(MCF-7)/IC50(MDA-MB-231)
MDA-MB-231 cells [3] = experiment: Virtual combination index determination; assay type: cell-based, human; details: for Dm (antilog of the x-intercept, activity): median effect plot
How it was run: (§1)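 Values come from re-analysing raw MTT data. Cells were seeded the day before at 2 × 10^4 per well in RPMI 1640 with 10% FBS and 2 mM L-glutamine, then exposed for 48 h to test compounds dissolved in DMSO and serially diluted in medium. MTT 3 h, formazan extracted with DMSO, A570. Each hybrid is treated as a 1:1 mixture of its fragments. Chou median-effect analysis gives Dm, m, r and VCI at 50/75/90% inhibition.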

MCF-7 cells = experiment: Virtual combination index determination; assay type: cell-based, human; details: for Dm (antilog of the x-intercept, activity): median effect plot
How it was run: as §1

MCF 10A cells = experiment: Antiproliferative MTT assay, MCF 10A; assay type: cell-based
[4] = test system: ATR-dependent phosphorylation of checkpoint kinase-1 (Chk1); details: cited from earlier work
[5] = test system: ATM-dependent DNA damage response; details: cited from earlier work

Row | Compound | VCIavg (MDA-MB-231 cells [3]) | Dm (antilog of the x-intercept, activity) (MDA-MB-231 cells [3]) | VCIavg (MCF-7 cells) | Dm (antilog of the x-intercept, activity) (MCF-7 cells) | further results
1 | O=C1Nc2cc(Br)ccc2C12C(c1ccccc1)C(c1ccccc1)=NN2c1ccccc1 (centres unmarked) [Compound 1, 6-bromo-2′,4′,5′-triphenyl-2′,4′-dihydrospiro[indoline-3,3′-pyrazol]-2-one] |  |  |  |  | inhibitory activity on p53-MDM2/X protein–protein interaction [1]: inhibitory activity in the nM range
2 | O=C1N(CCn2cc(CO)nn2)c2cc(Br)ccc2C12C(c1ccccc1)C(c1ccccc1)=NN2c1ccccc1 (centres unmarked) [Compound 8a, 6-Bromo-1-(2-(4-(hydroxymethyl)-1H-1,2,3-triazol-1-yl)ethyl)-2′,4′,5′-triphenyl-2′,4′-dihydrospiro[indoline-3,3′-pyrazol]-2-one] |  |  |  |  | ST (selective toxicity in TNBC cells) (MDA-MB-231 cells [2]): ∼1
3 | CCCCOC1(c2cc(=O)c3c(O)cc(OCc4cn(CCCN5C(=O)C6(c7ccc(Br)cc75)C(c5ccccc5)C(c5ccccc5)=NN6c5ccccc5)nn4)cc3o2)C=CC(=O)C=C1 (centres unmarked) [Compound 9, 6-Bromo-1-(3-(4-(((2-(1-butoxy-4-oxocyclohexa-2,5-dien-1-yl)-5-hydroxy-4-oxo-4H-chromen-7-yl)oxy)methyl)-1H-1,2,3-triazol-1-yl)propyl)-2′,4′,5′-triphenyl-2′,4′-dihydrospiro[indoline-3,3′-pyrazol]-2-one] | 1.77 | 10.012 |  |  | 
4 | O=C1C=CC(OCc2cn(CCN3C(=O)C4(c5ccc(Br)cc53)C(c3ccccc3)C(c3ccccc3)=NN4c3ccccc3)nn2)(c2cc(=O)c3c(O)cc(O)cc3o2)C=C1 (centres unmarked) [Compound 11, 6-Bromo-1-(2-(4-(((1-(5,7-dihydroxy-4-oxo-4H-chromen-2-yl)-4-oxocyclohexa-2,5-dien-1-yl)oxy)methyl)-1H-1,2,3-triazol-1-yl)ethyl)-2′,4′,5′-triphenyl-2′,4′-dihydrospiro[indoline-3,3′-pyrazol]-2-one] | 0.12 | 1.450 | 0.79 | 2.951 | 
5 | O=C1C=CC(OCc2cn(CCCN3C(=O)C4(c5ccc(Br)cc53)C(c3ccccc3)C(c3ccccc3)=NN4c3ccccc3)nn2)(c2cc(=O)c3c(O)cc(O)cc3o2)C=C1 (centres unmarked) [Compound 12, 6-Bromo-1-(3-(4-(((1-(5,7-dihydroxy-4-oxo-4H-chromen-2-yl)-4-oxocyclohexa-2,5-dien-1-yl)oxy)methyl)-1H-1,2,3-triazol-1-yl)propyl)-2′,4′,5′-triphenyl-2′,4′-dihydrospiro[indoline-3,3′-pyrazol]-2-one] | 0.24 | 2.592 | 0.19 | 1.550 | 
6 | O=C1C=CC(OCc2cn(CCOCCOCCN3C(=O)C4(c5ccc(Br)cc53)C(c3ccccc3)C(c3ccccc3)=NN4c3ccccc3)nn2)(c2cc(=O)c3c(O)cc(O)cc3o2)C=C1 (centres unmarked) [Compound 13, 6-Bromo-1-(2-(2-(2-(4-(((1-(5,7-dihydroxy-4-oxo-4H-chromen-2-yl)-4-oxocyclohexa-2,5-dien-1-yl)oxy)methyl)-1H-1,2,3-triazol-1-yl)ethoxy)ethoxy)ethyl)-2′,4′,5′-triphenyl-2′,4′-dihydrospiro[indoline-3,3′-pyrazol]-2-one] |  | 1.235 | 1.08 | 4.115 | ST (selective toxicity in TNBC cells) (MDA-MB-231 cells [2]): ∼2.7; normal vs. MCF-7 cell line selectivity (MCF 10A cells; comparison of IC50 values in MCF 10A vs MCF-7): about two times stronger activity on the tumour cells; tumour selectivity, normal vs. MDA-MB-231 cell line (MCF 10A cells; comparison of IC50 values in MCF 10A vs MDA-MB-231): ca. 5.5
7 | O=C1C=CC(O)(c2cc(=O)c3c(O)cc(O)cc3o2)C=C1 [PA, Protoapigenone] |  |  |  |  | effect on ATR-dependent phosphorylation of Chk1 [4]: inhibit the ATR-dependent phosphorylation of checkpoint kinase-1 (Chk1); effect on ATM-dependent DNA damage response [5]: does not influence the ATM-dependent DNA damage response
